Laboratory results: article PMC4254268 (Cellular signalling, 2014)
Each block holds one compound with its values, some of them ahead of it.

Assays:
Ang- = assay type: in vitro ADME, rat; conditions: n=3
Outline: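 NRK-52E cells grown to confluence are serum-starved 24 h, then kept 48 h in serum-free or 100 uM glycated albumin (MGA) medium. They are harvested, frozen at −80°C and homogenized in 10 mM HEPES, 125 mM NaCl, 10 μM ZnCl2, pH 7.4, then spun at 100,000g. 125I-Ang-(1-7) (0.5 nM) is incubated with 2 μg supernatant protein for 30 min at 37°C and stopped with ice-cold 1.0% phosphoric acid. Products are separated by isocratic reverse-phase HPLC with flow-through γ detection, identified against 125I standards, and reported as fmol/mg/min (Bradford protein).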

α-SMA in NRK-52E cells [1] = assay: α-SMA immunofluorescent staining; assay type: cell-based, rat; conditions: 100 μM MGA 72 h, Ang-(1-7) 100 nM + DAL 10 μM
Outline: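 NRK-52E cells were grown 2 days on chamber slides in 5% FBS medium, then serum-free for 24 h. They were treated 72 h with 100 μM MGA ± test agents and fixed in 2% paraformaldehyde for 15 min. After 0.2% Triton permeabilisation and 3% BSA block, cells were stained overnight at 4°C with mouse anti-α-SMA (1:200), then Alexa Fluor 568 anti-mouse (1:400); nuclei with DAPI. Representative of 3 passages.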

α-SMA in NRK-52E cells [2] = assay: α-SMA protein expression by Western blot; assay type: cell-based, rat; conditions: 100 μM MGA 48 h
Outline: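 After 24 h serum starvation, cells received 100 uM MGA ± test agents for 48 h. Triton lysates were run on 10% SDS-PAGE and transferred to PVDF. Blots were probed overnight at 4°C with mouse anti-α-SMA (1:5000), then anti-mouse HRP (1:3000) and chemiluminescence. Membranes were stripped and re-probed for EFα1 (1:3000) as loading control. Densitometry; 3-4 cell passages.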

NRK-52E cells [3] = assay: Cellular hypertrophy by 3H-leucine incorporation; assay type: cell-based, rat; conditions: 100 μM MGA 48 h
Outline: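 Confluent NRK-52E cells were serum-starved for 24 h, then kept 48 h in serum-free medium ± 100 μM MGA and test agents. Cells were pulsed with 0.5 μCi 3H-leucine for the last 24 h at 37°C, washed in PBS and fixed 15 min in ice-cold 10% TCA. After 5% TCA washes, protein was dissolved in 0.05 N NaOH/0.1% SDS at 37°C and counted by scintillation. Triplicate wells; % of control per well; 5 cell passages.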

[4] = tested on: TGF-β release from NRK-52E cells; assay: TGF-β release into cell media by ELISA; assay type: cell-based, rat; conditions: MGA 48 h
Outline: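 Cells were seeded in 12-well plates, kept serum-free for 24 h, then treated with MGA ± test agents; serum-free cells served as controls. Media were collected on ice and TGF-β measured by ELISA (sensitivity 15 pg/ml). Release was expressed as ng/ml.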

NRK-52E cells [5] = assay: Intracellular angiotensin peptide content by RIA; assay type: cell-based, rat
Outline: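 Cells were serum-free for 24 h, then given 100 uM MGA for 48 h; pellets were snap-frozen. Pellets were boiled 15 min in water, sonicated, acidified to 0.2% TFA and spun at 20,000g for 20 min at 4°C. Peptides were extracted on C18 (eluted in 80% methanol/0.2% TFA) and blanks subtracted. Ang I, Ang II and Ang-(1-7) were measured by separate RIAs; the Ang-(1-7) RIA also detects Ang-(2-7). Paired t-test versus control.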

NRK-52E cells [6] = assay: Cell area in immunofluorescent images; assay type: cell-based, rat; conditions: MGA 48 hours
Outline: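 NRK-52E cells were serum-starved for 24 h, then exposed to MGA for 48 h. Immunofluorescent images were taken. Fields were chosen at random and every cell in each field was measured. Cell area was expressed as % of control cell area.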

ERK1/2 in NRK-52E cells [7] = assay: MGA-induced ERK1/2 phosphorylation by Western blot; assay type: cell-based, rat; conditions: MGA 48 hours, immunoblot densitometry, n=3
Outline: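 Cells were serum-starved for 24 h, then treated with 100 uM MGA for 48 h. Lysis was in Triton buffer, pH 7.4, with NaVO4, PMSF and leupeptin. 10-50 μg protein was run on 10% SDS-PAGE and transferred to PVDF. Blots were probed overnight at 4°C with anti-phospho-ERK1/2 (1:2000), then stripped and re-probed for total ERK1/2 (1:3000). Detection was HRP chemiluminescence, with densitometry. 3 cell passages.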

ERK1/2 in NRK-52E cells [8] = assay: TGF-β-induced ERK1/2 phosphorylation by Western blot; assay type: cell-based, rat; conditions: TGF-β 5 ng/ml, 15 min incubation, n=3
Outline: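 Rat kidney proximal epithelial NRK-52E cells in DMEM/F12 with 5% FBS are serum-starved 24 h, then exposed to TGF-β (5 ng/ml) for 15 min. Lysis is in Triton buffer (100 mM NaCl, 50 mM NaF, 5 mM EDTA, 1% Triton X-100, 50 mM Tris-HCl pH 7.4, plus NaVO4, PMSF, leupeptin), followed by sonication and a 10,000 g spin. 10-50 μg protein is run on 10% SDS-PAGE and blotted to PVDF. Phospho-ERK1/2 is detected by HRP chemiluminescence, then the membrane is stripped and reprobed for total ERK1/2. Bands are quantified by densitometry.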

- Metabolism of Ang-(1-7) to Ang-(1-4), MGA cells (abstract) (Ang-; supernatant of MGA-treated NRK-52E cells): 175 ± 9 fmol/min/mg protein
- Metabolism of Ang-(1-7) to Ang-(1-4), control cells (abstract) (Ang-; supernatant of control NRK-52E cells): 115 ± 11 fmol/min/mg protein
Compound: CC[C@H](C)[C@H](NC(=O)[C@H](Cc1ccc(O)cc1)NC(=O)[C@@H](NC(=O)[C@H](CCCNC(=N)N)NC(=O)[C@@H](N)CC(=O)O)C(C)C)C(=O)N[C@@H](Cc1c[nH]cn1)C(=O)N1CCC[C@H]1C(=O)O [Ang-(1-7), Angiotensin-(1-7)]

Compound: D-Ala^7-Ang-(1-7) [DAL, reference compound]
- Effect of DAL on the inhibition of MGA-induced MT by Ang-(1-7) (α-SMA staining) (α-SMA in NRK-52E cells [1]): appeared to be reversed
- Effect of DAL on the inhibition of MGA-induced α-SMA expression by Ang-(1-7) (α-SMA in NRK-52E cells [2]; Ang-(1-7) 100 nM + DAL 10 μM): blocked

Compound: MGA: AGE product: BSA incubated with 500 μM methylglyoxal for 24 hours
- Fold increase of 3H-leucine incorporation, MGA alone (NRK-52E cells [3]): approximately 2 fold
- TGF-β release, MGA alone ([4]; ELISA of media, control 0.4 ± 0.1, n=6): 1.16 ± 0.1 ng/mL
- Fold increase of TGF-β release, MGA alone ([4]; vs control): approximately 3 fold
- Intracellular Ang-(1-7) peptide content (NRK-52E cells [5]; 100 uM MGA 48 h, RIA, mean ± SEM, n=3, control cells 396 ± 59): 219 ± 54 fmol/mg protein
- Intracellular Ang I peptide levels vs control (NRK-52E cells [5]; 100 uM MGA 48 h, RIA, n=3): not different
- Intracellular Ang II peptide levels vs control (NRK-52E cells [5]; 100 uM MGA 48 h, RIA, n=3): not different
- Reduction of intracellular levels of Ang-(1-7) (NRK-52E cells [5]; MGA exposure 48 hours): approximately 50%
- Fold induction of α-SMA protein expression, MGA alone (α-SMA in NRK-52E cells [2]; vs control cells): 3 fold
- Fold increase of cell area, MGA alone (NRK-52E cells [6]): approximately 4 fold
- Cell area, MGA alone (NRK-52E cells [6]; mean ± SEM n=3): 467 ± 70 % of control
- Fold increase in density of phosphorylated ERK 1, MGA alone (ERK1/2 in NRK-52E cells [7]): 2.5 fold
- Fold increase in density of phosphorylated ERK 2, MGA alone (ERK1/2 in NRK-52E cells [7]): 4 fold

Compound: TGF-β
- ERK1/2 phosphorylation, TGF-β alone (ERK1/2 in NRK-52E cells [8]): stimulated
